In ChEMBL document CHEMBL1153722, “Design, synthesis, and characterization of peptide-based rab geranylgeranyl transferase inhibitors” (J Med Chem, 2009) one finds inhibition data, which are given here for 56 compounds.

Molecules are shown by their SMILES. Peptide text beside a SMILES is read from it. * marks the point of attachment. Hydrocinnamoyl = O=C(CCc1ccccc1)*; Myristoyl = CCCCCCCCCCCCCC(=O)*; Nicotinoyl = O=C(c1cccnc1)*; Morpholide = C1CN(*)CCO1; Piperidide = C1CCN(*)CC1; NHBn = c1ccc(CN*)cc1; NHPh = c1ccc(N*)cc1

For this experiment, the species on record is Rattus norvegicus. The experiment can be described thus: Inhibition of rat recombinant Rab geranylgeranyltransferase at 100 uM in presence of canine Rab7 and rat REP1 NBD-FPP based continuous fluorimetric assay. The procedure, abridged:
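Continuous fluorometric assay in 96/384-well format: 3 μM Rab7, 3 μM REP1, 9 μM NBD-FPP and 400 nM RabGGTase, with or without inhibitor. […] IC50 was calculated from three independent measurements.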
Turning to `CCCCCCCCCCCOc1ccc(C(=O)N[C@@H](Cc2c[nH]cn2)C(=O)N[C@@H](Cc2ccc(O)cc2)C(=O)N[C@@H](Cc2ccccc2)C(=O)O)cc1`, the inhibition came to 75%.
The same measure for `CC[C@H](C)[C@H](NC(=O)c1ccc(-c2ccccc2)cc1)C(=O)N[C@@H](C(=O)N[C@@H](CCC(N)=O)C(N)=O)C(C)C`: 89%; for `O=C(CCc1ccccc1)N[C@@H](CO)C(=O)NCC(=O)N[C@@H](CO)C(=O)Nc1ccccc1` (Hydrocinnamoyl-Ser-Gly-Ser-NHPh): 93%.
The value for `CCCCCCCCCCCNC(=O)[C@H](Cc1ccc(O)cc1)NC(=O)CNC(=O)[C@H](Cc1ccc(O)cc1)NC(=O)CCc1ccc(F)cc1` was 88%.
The same measure for `O=C(CNC(=O)[C@H](Cc1ccc(O)cc1)NC(=O)c1ccc(F)cc1)N[C@@H](Cc1ccc(O)cc1)C(=O)N1CCOCC1`: 108%; for `CCCCOC(=O)[C@H](Cc1ccc(O)cc1)NC(=O)CNC(=O)[C@H](Cc1ccc(O)cc1)NC(=O)c1ccc(F)cc1`: 76%.
As to `CCCCCCCCCCC(=O)N[C@@H](Cc1c[nH]cn1)C(=O)N[C@@H](Cc1ccccc1)C(=O)N[C@@H](Cc1ccc(O)cc1)C(=O)N(C)OC`, the inhibition amounted to 76%.
The same measure for `NC(=O)CC[C@H](NC(=O)[C@H](Cc1ccccc1)NC(=O)[C@H](CO)NC(=O)CCc1ccccc1)C(=O)NC1CCCCC1`: 99%.
The value for `NCCOC(=O)[C@H](Cc1ccc(O)cc1)NC(=O)CNC(=O)[C@H](Cc1c[nH]cn1)NC(=O)OCc1ccccc1` was 101%; that for `CCCCCCCCCCCCCCCC(=O)N[C@@H](Cc1ccc(O)cc1)C(=O)N[C@@H](Cc1ccc(O)cc1)C(=O)N[C@@H](Cc1ccc(O)cc1)C(=O)OCCN` was 110%.
The value for `COC(=O)[C@H](Cc1ccc(O)cc1)NC(=O)[C@H](Cc1ccc(O)cc1)NC(=O)[C@H](Cc1ccc(O)cc1)NC(=O)c1ccc(F)cc1F` was 79%; that for `O=C(/C=C/c1ccc(F)cc1)N[C@@H](CO)C(=O)N[C@@H](Cc1ccccc1)C(=O)N[C@@H](CO)C(=O)Nc1ccc(F)cc1F` was 92%.
With `NC(=O)[C@H](Cc1ccc(O)cc1)NC(=O)CCNC(=O)[C@H](Cc1c[nH]cn1)NC(=O)OCc1ccccc1`, the inhibition worked out at 89%.
The same measure for `CCOC(=O)[C@H](CCC(N)=O)NC(=O)[C@H](Cc1ccccc1)NC(=O)[C@H](C)NC(=O)CCc1ccccc1` (Hydrocinnamoyl-Ala-Phe-Gln-OEt): 107%; for `CC(C)C[C@H](NC(=O)[C@H](COC(C)(C)C)NC(=O)[C@H](Cc1ccccc1)NC(=O)CCc1ccccc1)C(=O)O`: 88%.
Regarding `C[C@H](NC(=O)[C@@H](NC(=O)c1ccc(-c2ccccc2)cc1)[C@@H](C)O)C(=O)N[C@@H](CCC(=O)O)C(=O)OCCCCO`, the inhibition was determined as 101%.
The same measure for `C[C@@H](O)[C@H](NC(=O)C(Br)C(Br)c1ccccc1)C(=O)N[C@@H](Cc1ccccc1)C(=O)N[C@@H](CCC(N)=O)C(=O)Nc1nccs1` (stereo partly specified): 93%.
Regarding `O=C(N[C@@H](Cc1ccc(O)cc1)C(=O)N[C@@H](Cc1ccc(O)cc1)C(=O)N[C@@H](Cc1ccc(O)cc1)C(=O)Nc1nccs1)c1ccc(F)cc1F`, the inhibition came out at 78%.
In the case of `CC#CCOC(=O)[C@H](Cc1ccccc1)NC(=O)[C@H](CC(C)C)NC(=O)[C@@H]1CCCN1C(=O)/C=C/c1ccccc1`, the inhibition is 107%.
The same measure for `CCCCCCCCCCCCCCCC(=O)N[C@@H](Cc1ccc(O)cc1)C(=O)N[C@@H](Cc1ccc(O)cc1)C(=O)N[C@@H](Cc1ccc(O)cc1)C(=O)Nc1nccs1`: 83%; for `CCCCCCCCCCCCCC(=O)N[C@@H](Cc1ccc(O)cc1)C(=O)N[C@@H](Cc1ccc(O)cc1)C(=O)N[C@@H](Cc1ccc(O)cc1)C(=O)N1CCOCC1` (Myristoyl-Tyr-Tyr-Tyr-Morpholide): 95%; for `NC(=O)CC[C@H](NC(=O)[C@H](Cc1ccccc1)NC(=O)[C@H](CO)NC(=O)CCc1ccccc1)C(=O)O` (Hydrocinnamoyl-Ser-Phe-Gln-OH): 102%.
The value for `CC[C@H](C)[C@H](NC(=O)[C@H](Cc1ccccc1)NC(=O)c1cccnc1)C(=O)N[C@@H](CCCNC(=N)N)C(=O)OC` (Nicotinoyl-Phe-Ile-Arg-OMe) was 105%; that for `O=C(CNC(=O)[C@H](Cc1ccc(O)cc1)NC(=O)c1ccc(F)cc1)N[C@@H](Cc1ccc(O)cc1)C(=O)Nc1ccc(F)cc1F` was 98%.
As for `Cc1nc(C)c(C(=O)OC[C@H](NC(=O)[C@H](C)NC(=O)[C@H](COC(=O)c2oc(C)nc2C)NC(=O)c2coc(-c3ccccc3)n2)C(=O)O)o1`, the inhibition was 95%.
The value for `CCCCCCCCCCC(=O)N[C@@H](Cc1ccc(O)cc1)C(=O)N[C@@H](Cc1c[nH]cn1)C(=O)N[C@@H](Cc1c[nH]cn1)C(=O)Nc1ccccn1` was 64%; that for `CC(C)[C@H](NC(=O)[C@@H](Cc1ccccc1)NC(=O)c1ccc(-c2ccccc2)cc1)C(=O)N[C@H](C)C(=O)N1CCC[C@H]1C(N)=O` was 71%.
Turning to `C[C@@H](NC(=O)CCc1ccccc1)C(=O)N[C@@H](Cc1ccccc1)C(=O)N[C@@H](CCC(N)=O)C(N)=O`, the inhibition came to 95%.
For `O=C(CNC(=O)c1csc(-c2ccc(C(F)(F)F)cc2)n1)N[C@@H](Cc1ccccc1)C(=O)N[C@@H](Cc1c[nH]cn1)C(=O)O`, the inhibition was found to be 137%.
As to `CON(C)C(=O)[C@H](CC(C)C)NC(=O)[C@H](COC(C)(C)C)NC(=O)[C@H](Cc1ccccc1)NC(=O)/C=C/c1ccc(F)cc1`, the inhibition came to 94%.
The same measure for `CN(C(=O)[C@@H](Cc1ccc(O)cc1)NC(=O)OCc1ccccc1)[C@@H](Cc1ccccc1)C(=O)N[C@@H](Cc1ccc(O)cc1)C(=O)O`: 46%.
The value for `COC(=O)[C@H](CC(C)C)NC(=O)[C@H](CO)NC(=O)[C@H](Cc1ccccc1)NC(=O)CCc1ccccc1` was 69%.
For `NC(=O)CC[C@H](NC(=O)[C@H](Cc1ccccc1)NC(=O)CNC(=O)CCc1ccccc1)C(=O)NCc1ccccc1` (Hydrocinnamoyl-Gly-Phe-Gln-NHBn), the inhibition was determined as 85%.
The same measure for `CC(C)C[C@H](NC(=O)[C@H](CO)NC(=O)[C@H](Cc1ccccc1)NC(=O)/C=C/c1ccc(F)cc1)C(=O)O`: 71%.
As for `C[C@@H](O)[C@H](NC(=O)/C=C/c1ccccc1)C(=O)N[C@@H](Cc1ccccc1)C(=O)N[C@@H](CCC(N)=O)C(=O)NC1CCCCC1`, the inhibition stood at 75%.
The value for `CON(C)C(=O)[C@H](CCC(N)=O)NC(=O)[C@H](Cc1ccccc1)NC(=O)[C@H](C)NC(=O)CCc1ccccc1` was 112%; that for `CC#CCOC(=O)[C@H](Cc1ccccc1)NC(=O)CNC(=O)[C@@H]1CCCN1C(=O)/C=C/c1ccccc1` was 69%; that for `C=CCCCCCCCCCOC(=O)[C@H](CO)NC(=O)[C@H](Cc1ccccc1)NC(=O)[C@H](CO)NC(=O)/C=C/c1ccc(F)cc1` was 87%.
The value for `O=C(CCc1ccccc1)N[C@@H](CO)C(=O)N[C@@H](Cc1ccccc1)C(=O)N[C@@H](CO)C(=O)N1CCCCC1` (Hydrocinnamoyl-Ser-Phe-Ser-Piperidide) was 62%; that for `CC(=O)Nc1cc(C(=O)N2CCC[C@H]2C(=O)N[C@@H](C(=O)N[C@@H](CCC(=O)O)C(=O)NC2CCCCC2)C(C)C)ccc1[N+](=O)[O-]` was 117%; that for `NCCCCNC(=O)[C@H](Cc1ccc(O)cc1)NC(=O)CNC(=O)[C@H](Cc1ccc(O)cc1)NC(=O)c1ccc(F)cc1` was 88%.
The same measure for `CCCCCCCCCCCCCC(=O)OC[C@H](NC(=O)[C@H](Cc1ccccc1)NC(=O)[C@H](CCCCNC(=O)c1csc(-c2cccnc2)n1)NC(=O)c1csc(-c2cccnc2)n1)C(=O)O`: 67%; for `O=C(CNC(=O)[C@H](Cc1ccc(O)cc1)NC(=O)c1ccc(F)cc1)N[C@@H](Cc1ccc(O)cc1)C(=O)Nc1ccccc1`: 97%; for `C[C@H](NC(=O)c1coc(-c2ccccc2)n1)C(=O)NCC(=O)N[C@@H](Cc1ccc(O)cc1)C(=O)Nc1ccc(F)cc1F`: 83%.
For `C=CCCCOC(=O)[C@H](CCC(N)=O)NC(=O)[C@H](C)NC(=O)[C@@H](NC(=O)c1ccc(-c2ccccc2)cc1)[C@@H](C)O`, the inhibition worked out at 89%.
The value for `COc1ccc(C[C@@H](C(=O)N(C)[C@@H](Cc2ccccc2)C(=O)O)N(C)C(=O)[C@@H](Cc2ccc(O)cc2)NC(=O)CCc2ccccc2)cc1` was 46%; that for `CCCCCCCCCCCCCC(=O)N[C@@H](Cc1ccc(O)cc1)C(=O)N[C@@H](Cc1ccc(O)cc1)C(=O)N[C@@H](Cc1ccc(O)cc1)C(=O)NC1CCCCC1` was 93%; that for `CCCCCCCCCCC(=O)N[C@@H](Cc1c[nH]cn1)C(=O)N[C@@H](Cc1ccccc1)C(=O)N[C@@H](Cc1ccc(O)cc1)C(=O)OCCN` was 61%.
The value for `CCCCCCCCCCCCCC(=O)N[C@@H](Cc1ccc(O)cc1)C(=O)N[C@@H](Cc1ccc(O)cc1)C(=O)N[C@@H](Cc1ccc(O)cc1)C(=O)N(C)OC` was 89%.
The value for `C=CCOC(=O)[C@H](Cc1cn(C(c2ccccc2)(c2ccccc2)c2ccccc2)cn1)NC(=O)[C@H](Cc1ccccc1)NC(=O)CNC(=O)c1coc(-c2ccccc2)n1` was 55%; that for `O=C(CNC(=O)[C@H](Cc1ccc(O)cc1)NC(=O)c1coc(-c2ccccc2)n1)N[C@@H](Cc1ccc(O)cc1)C(=O)O` was 58%; that for `CCCCCCCCCCCOc1ccc(C(=O)N[C@@H](Cc2c[nH]cn2)C(=O)N[C@@H](Cc2ccc(O)cc2)C(=O)N[C@@H](Cc2ccccc2)C(N)=O)cc1` was 81%.
With `C[C@H](NC(=O)[C@@H](NC(=O)c1ccc(-c2ccccc2)cc1)[C@@H](C)O)C(=O)N[C@@H](CCC(=O)O)C(=O)NN`, the inhibition stood at 89%.
The same measure for `NC(=O)[C@H](CO)NC(=O)CNC(=O)[C@H](CO)NC(=O)CCc1ccccc1` (Hydrocinnamoyl-Ser-Gly-Ser-NH2): 85%; for `C=CCCCOC(=O)[C@H](CCC(N)=O)NC(=O)[C@H](Cc1ccccc1)NC(=O)[C@@H](NC(=O)/C=C/c1ccccc1)[C@@H](C)O`: 102%.
The value for `NC(=O)CC[C@H](NC(=O)[C@H](Cc1ccccc1)NC(=O)[C@H](CO)NC(=O)CCc1ccccc1)C(=O)NCc1ccccc1` (Hydrocinnamoyl-Ser-Phe-Gln-NHBn) was 87%.

For orientation: inhibition means the relative decrease from the control value, in per cent.
